Test results taken from PMC8693849 (RSC Advances, 2021).
Converted amounts (≈) assume the structure as drawn.

Assays:
P. fluorescens (S 97) = test: Agar diffusion method, zone of inhibition; type: cell-based, Pseudomonas fluorescens; conditions: for Diameter of zone inhibition: P. fluorescens (S 97), average of triplicate; for zone of inhibition at 10 µg/mL / zone of inhibition at 15 µg/mL: Pseudomonas fluorescens, 24 h, read-out: Diameter of zone inhibition
How it was run: (§1)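 Bacterial strains were tested by agar diffusion on nutrient agar (peptone 5 and meat extract 3 g L⁻¹ in distilled water, pH 7.0, 2% agar, autoclaved 121 °C for 20 min). Each test compound (1 mg) was dissolved in 1 mL DMSO and made up to 10 mL with sterile water (100 μg mL⁻¹ stock). The solution was placed in the agar, and inhibition zones were measured after 24 h incubation. Values are the mean of triplicate readings.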

[1] = system: MRSA1 (methicillin resistant S. aureus); test: Minimal inhibitory concentration; type: cell-based
How it was run: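 Broth microdilution against MDR clinical isolates: 80 μl Mueller–Hinton broth plus 20 μl tween 80 received 100 μl test compound, then two-fold serial dilution. Each well was inoculated with 100 μl of 0.5 McFarland suspension ([…]) and incubated covered at 35 ± 2 °C for 24 h. MIC is the lowest concentration inhibiting growth.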

S. aureus (ATCC 25923) = test: Agar diffusion method, zone of inhibition; type: cell-based, Staphylococcus aureus; conditions: for Diameter of zone inhibition: S. aureus (ATCC 25923), 15 μg mL^−1, 24 h, average of triplicate; for zone of inhibition at 10 µg/mL / zone of inhibition at 15 µg/mL: Staphylococcus aureus, ATCC25923, 24 h, read-out: Diameter of zone inhibition
How it was run: as §1

[2] = system: K. pneumoniae (MDR clinical isolate); test: Zone of inhibition against MDR clinical isolate; type: cell-based; conditions: for Diameter of zone inhibition: MDR K. pneumoniae clinical isolate, 15 μg mL^−1; for zone of inhibition at 15 µg/mL: Klebsiella pneumoniae, read-out: Diameter of zone inhibition
Gram-positive bacteria = test: Agar diffusion method; type: cell-based, S. aureus (ATCC 25923) and S. pyogenes (ATCC 19615); conditions: summary of Table 1
How it was run: as §1

C. albicans = test: Agar diffusion method, zone of inhibition; type: cell-based, Candida albicans; conditions: for Diameter of zone inhibition: C. albicans, average of triplicate; for zone of inhibition at 10 µg/mL / zone of inhibition at 15 µg/mL: Candida albicans, 24 h, read-out: Diameter of zone inhibition
How it was run: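 For agar diffusion against C. albicans, each test compound (1 mg) was dissolved in 1 mL DMSO and diluted to 10 mL with sterile water (100 μg mL⁻¹ stock). The solution was placed in the agar, and the inhibition zone diameter was read after 24 h. Values are the average of triplicate readings.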

[3] = system: P. phaseolicola (GSPB 2828); test: Agar diffusion method, zone of inhibition; type: cell-based, Pseudomonas phaseolicola; conditions: for Diameter of zone inhibition: P. phaseolicola (GSPB 2828), 15 μg mL^−1, 24 h, average of triplicate; for zone of inhibition at 10 µg/mL / zone of inhibition at 15 µg/mL: Pseudomonas, 24 h, read-out: Diameter of zone inhibition
How it was run: as §1

[4] = system: MRSA1 (methicillin resistant S. aureus); test: Zone of inhibition against MDR clinical isolate; type: cell-based; conditions: for Diameter of zone inhibition: MRSA1 clinical isolate, 15 μg mL^−1; for zone of inhibition at 15 µg/mL: Staphylococcus aureus, read-out: Diameter of zone inhibition
S. pyogenes (ATCC 19615) = test: Agar diffusion method, zone of inhibition; type: cell-based, Streptococcus pyogenes; conditions: Streptococcus pyogenes, ATCC19615, 24 h, read-out: Diameter of zone inhibition
Gram-negative bacteria = test: Agar diffusion method; type: cell-based, P. phaseolicola (GSPB 2828) and P. fluorescens (S 97); conditions: summary of Table 1
How it was run: as §1

[5] = MRSA1 clinical isolate, Table 2

| Compound | Activity against Gram-positive bacteria (Gram-positive bacteria) | zone of inhibition at 10 µg/mL (S. aureus (ATCC 25923)) | zone of inhibition at 15 µg/mL (S. aureus (ATCC 25923)) | zone of inhibition at 10 µg/mL (S. pyogenes (ATCC 19615)) | zone of inhibition at 15 µg/mL (S. pyogenes (ATCC 19615)) | zone of inhibition at 10 µg/mL (P. fluorescens (S 97)) | zone of inhibition at 15 µg/mL (P. fluorescens (S 97)) | zone of inhibition at 10 µg/mL [3] | zone of inhibition at 15 µg/mL [3] | zone of inhibition at 10 µg/mL (C. albicans) | zone of inhibition at 15 µg/mL (C. albicans) | zone of inhibition at 15 µg/mL [2] | Activity against Gram-negative bacteria (Gram-negative bacteria) | zone of inhibition at 15 µg/mL [4] | other results |
| --- | --- | --- | --- | --- | --- | --- | --- | --- | --- | --- | --- | --- | --- | --- | --- |
| 2-(5-(4-Chlorophenyl)-6-cyano-2-(2-hydroxyphenyl)-7-imino-1,2-dihydro-[1,2,4]triazolo[1,5-a]pyrimidin-3(7H)-yl)-3-(1H-indol-3-yl)propanoic acid [Compound 8c] | active | – | – | – | – | – | – | – | – | – | – | – | – | – | Diameter of zone inhibition (P. fluorescens (S 97); 10 μg mL^−1, 24 h): 13 mm; Diameter of zone inhibition (P. fluorescens (S 97); 15 μg mL^−1, 24 h): 23 mm; MIC [1, 5]: 50 µg/mL; Diameter of zone inhibition (S. aureus (ATCC 25923)): 30 mm; Diameter of zone inhibition [2]: 12 mm; Diameter of zone inhibition (C. albicans; 10 μg mL^−1, 24 h): 8 mm; Diameter of zone inhibition (C. albicans; 15 μg mL^−1, 24 h): 11 mm; Diameter of zone inhibition [3]: 24 mm; Diameter of zone inhibition [4]: 28 mm |
| 2-(5-(4-Chlorophenyl)-6-cyano-2-(2-hydroxyphenyl)-7-imino-2-methyl-1,2-dihydro-[1,2,4]triazolo[1,5-a]pyrimidin-3(7H)-yl)-3-(1H-indol-3-yl)propanoic acid [Compound 8d] | active | – | – | – | – | – | – | – | – | – | – | – | – | – | Diameter of zone inhibition (P. fluorescens (S 97); 10 μg mL^−1, 24 h): 12 mm; Diameter of zone inhibition (P. fluorescens (S 97); 15 μg mL^−1, 24 h): 22 mm; MIC [1, 5]: 50 µg/mL; Diameter of zone inhibition (S. aureus (ATCC 25923)): 29 mm; Diameter of zone inhibition [2]: 10 mm; Diameter of zone inhibition (C. albicans; 10 μg mL^−1, 24 h): 6 mm; Diameter of zone inhibition (C. albicans; 15 μg mL^−1, 24 h): 7 mm; Diameter of zone inhibition [3]: 24 mm; Diameter of zone inhibition [4]: 25 mm |
| CC(=O)OCC1=C(C(=O)O)N2C(=O)[C@@H](NC(=O)Cc3cccs3)[C@H]2SC1 [Cephalothin, reference compound] | – | 28 mm | 28 mm | 30 mm | 30 mm | – | – | – | – | – | – | – | – | – | – |
| O=C(N[C@H](CO)[C@H](O)c1ccc([N+](=O)[O-])cc1)C(Cl)Cl [Chloramphenicol, reference compound] | – | – | – | – | – | 30 mm | 30 mm | 25 mm | 25 mm | – | – | – | – | – | – |
| Clc1ccccc1C(c1ccccc1)(c1ccccc1)n1ccnc1 [Clotrimazole, reference compound] | – | – | – | – | – | – | – | – | – | 36 mm | 44 mm | – | – | – | – |
| CC(=O)C1=C(C)N2NC(c3ccccc3O)N(C(C)C(=O)O)C2=NC1c1ccc(Cl)cc1 (centres unmarked) [Compound 2a, 2-(6-Acetyl-5-(4-chlorophenyl)-2-(2-hydroxyphenyl)-7-methyl-1,2-dihydro-[1,2,4]triazolo[1,5-a]pyrimidin-3(5H)-yl)propanoic acid] | – | 10 mm | 16 mm | 12 mm | – | 16 mm | – | – | – | – | – | – | – | – | – |
| CC(=O)C1=C(C)N2NC(C)(c3ccccc3O)N(C(C)C(=O)O)C2=NC1c1ccc(Cl)cc1 (centres unmarked) [Compound 2b, 2-(6-Acetyl-5-(4-chlorophenyl)-2-(2-hydroxyphenyl)-2,7-dimethyl-1,2-dihydro-[1,2,4]triazolo[1,5-a]pyrimidin-3(5H)-yl)propanoic acid] | – | 12 mm | – | 10 mm | – | 15 mm | 29 mm | 16 mm | – | 6 mm | 8 mm | 25 mm | active | 8 mm | – |
| CC(=O)C1=C(C)N2NC(c3ccccc3O)N(C(Cc3c[nH]c4ccccc34)C(=O)O)C2=NC1c1ccc(Cl)cc1 (centres unmarked) [Compound 2c, 2-(6-Acetyl-5-(4-chlorophenyl)-2-(2-hydroxyphenyl)-7-methyl-1,2-dihydro-[1,2,4]triazolo[1,5-a]pyrimidin-3(5H)-yl)-3-(1H-indol-3-yl)propanoic acid] | active | – | – | – | – | 12 mm | 22 mm | 11 mm | 23 mm | 6 mm | 9 mm | 8 mm | – | 26 mm | MIC ([1]; MRSA1, Table 4): 25 µg/mL (≈ 43.9 µM); SI (selectivity index, CC50/MIC) ([1]; MRSA1 vs VERO cells): 10; MIC ([1]; Staphylococcus aureus): 25 µg/mL (≈ 43.9 µM) |
| CCOC(=O)C1=C(C)N2NC(C)(c3ccccc3O)N(C(C)C(=O)O)C2=NC1c1ccc(Cl)cc1 (centres unmarked) [Compound 3b, 2-(5-(4-Chlorophenyl)-6-(ethoxycarbonyl)-2-(2-hydroxyphenyl)-2,7-dimethyl-1,2-dihydro-[1,2,4]triazolo[1,5-a]pyrimidin-3(5H)-yl)propanoic acid] | – | 12 mm | 25 mm | – | 24 mm | – | – | – | – | 10 mm | 12 mm | 27 mm | active | 12 mm | – |
| CCOC(=O)C1=C(C)N2NC(C)(c3ccccc3O)N(C(Cc3c[nH]c4ccccc34)C(=O)O)C2=NC1c1ccc(Cl)cc1 (centres unmarked) [Compound 3d, 2-(5-(4-Chlorophenyl)-6-(ethoxycarbonyl)-2-(2-hydroxyphenyl)-2,7-dimethyl-1,2-dihydro-[1,2,4]triazolo[1,5-a]pyrimidin-3(5H)-yl)-3-(1H-indol-3-yl)propanoic acid] | active | – | – | – | – | 10 mm | – | 11 mm | 23 mm | 9 mm | 10 mm | 6 mm | – | 6 mm | – |
| CC(C(=O)O)N1C2=NC(c3ccc(Cl)cc3)c3c([nH]c(=O)[nH]c3=O)N2NC1(C)c1ccccc1O (centres unmarked) [Compound 5, 2-(5-(4-Chlorophenyl)-2-(2-hydroxyphenyl)-2-methyl-6,8-dioxo-1,2,6,7,8,9-hexahydropyrimido[5,4-e][1,2,4]triazolo[1,5-a]pyrimidin-3(5H)-yl)propanoic acid] | – | – | 26 mm | 11 mm | 25 mm | 15 mm | 28 mm | – | 30 mm | 7 mm | 9 mm | 23 mm | active | 8 mm | – |
| CC(C(=O)O)N1C2=NC(c3ccc(Cl)cc3)C3=C(CCCC3=O)N2NC1(C)c1ccccc1O (centres unmarked) [Compound 6, 2-(5-(4-Chlorophenyl)-2-(2-hydroxyphenyl)-2-methyl-6-oxo-1,2,6,7,8,9-hexahydro-[1,2,4]triazolo[1,5-a]quinazolin-3(5H)-yl)propanoic acid] | – | 15 mm | 25 mm | 10 mm | 24 mm | 19 mm | – | – | 29 mm | 7 mm | 8 mm | 22 mm | active | 10 mm | – |
| CC(C(=O)O)N1C2=NC(c3ccc(Cl)cc3)C3=C(CC(C)(C)CC3=O)N2NC1(C)c1ccccc1O (centres unmarked) [Compound 7, 2-(5-(4-Chlorophenyl)-2-(2-hydroxyphenyl)-2,8,8-trimethyl-6-oxo-1,2,6,7,8,9-hexahydro-[1,2,4]triazolo[1,5-a]quinazolin-3(5H)-yl)propanoic acid] | – | 15 mm | 23 mm | 12 mm | 20 mm | – | – | 19 mm | – | 10 mm | 11 mm | 20 mm | active | 8 mm | – |
